Key:
LNCaP cells = assay: Cytotoxicity assay; format: cell-based; conditions: for selective cytotoxicity: LNCaP versus DU145 and PC3; for IC50: read-out: IC50 (Mean ± SE), LNCaP, PSMA positive, PTEN-deficient, 72 h, n=6
How it was run: (§1)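 DU145 and LNCaP were grown in RPMI-1640 and PC3 in F-12K, all with 10 % FBS. Cells were seeded at 5,000 per well. After 12 h, test compound (free or micelle-loaded) in PBS was added at 0, 0.1, 1, 5, 10, 50 or 100 μM. PBS and TCA served as negative and positive controls. After 72 h, 55-μM resazurin solution was added for 4 h at 37 °C, then resorufin fluorescence was read (ex 560/em 590 nm). IC50 was taken as the midpoint between controls on each plate.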

DU145 cells = assay: Cytotoxicity assay; format: cell-based; conditions: read-out: IC50 (Mean ± SE); DU145, PSMA negative, 72 h, n=6
How it was run: as §1

PC3 cells = assay: Cytotoxicity assay; format: cell-based; conditions: read-out: IC50 (Mean ± SE); PC3, PSMA negative, 72 h, n=6
How it was run: as §1

[1] = tested on: pAkt (Ser-473) in LNCaP cells; assay: Western blot assay of Akt phosphorylation; format: cell-based; conditions: 2-μM drug, 100-ng/mL EGF, 30 min, serum-starved LNCaP
How it was run: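 Cells were lysed in buffer with protease inhibitors, and protein was quantified by BCA. Equal protein amounts were run on 10 % SDS-PAGE and transferred to nitrocellulose. Blots were probed for phospho-Akt (Ser-473) and total Akt, followed by HRP-conjugated secondary antibodies and chemiluminescent detection.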

cell growth = conditions: cited from earlier work

## Cc1cc(C(C)Nc2ccccc2)c2nc(N3CCOCC3)cc(=O)n2c1 (centres unmarked) [TGX-221]
LNCaP cells
  selective cytotoxicity: selective cytotoxicity to LNCaP cells
  IC50: 3.98 ± 0.18 µM
DU145 cells
  IC50: 35.6 ± 0.12 µM
PC3 cells
  IC50: 18.2 ± 0.85 µM
[1]
  phosphorylation of Akt (Ser473): inhibited phosphorylation of Akt

## CC1(C)C(=CC=C2CCCC(C=CC3=[N+](CCCCS(=O)(=O)[O-])c4ccc5ccccc5c4C3(C)C)=C2Cl)N(CCCCS(=O)(=O)[O-])c2ccc3ccccc3c21.[Na+] [IR-820]
Cell growth
  concentration at which cell growth is significantly inhibited: greater than 5 μM

## Cc1cc(C(C)N(CCO)c2ccccc2)c2nc(N3CCOCC3)cc(=O)n2c1 (centres unmarked) [BL05]
LNCaP cells
  selective cytotoxicity: selective cytotoxicity to LNCaP cells
  IC50: 4.04 ± 0.11 µM
DU145 cells
  IC50: 32.4 ± 0.67 µM
PC3 cells
  IC50: 23.4 ± 0.74 µM
[1]
  phosphorylation of Akt (Ser473): inhibited phosphorylation of Akt
